Experiments:
[1] = biological target: T1, Prostaglandin E2 receptor EP3 subtype (Homo sapiens, UniProt P43115); experiment: Antagonist activity at human EP3 receptor expressed in human U2OS cells assessed as inhibition of PGE2-induced intracellular calcium mobilization by FLIPR assay; type: functional, cell-based
T1 sequence (P43115 whole entry): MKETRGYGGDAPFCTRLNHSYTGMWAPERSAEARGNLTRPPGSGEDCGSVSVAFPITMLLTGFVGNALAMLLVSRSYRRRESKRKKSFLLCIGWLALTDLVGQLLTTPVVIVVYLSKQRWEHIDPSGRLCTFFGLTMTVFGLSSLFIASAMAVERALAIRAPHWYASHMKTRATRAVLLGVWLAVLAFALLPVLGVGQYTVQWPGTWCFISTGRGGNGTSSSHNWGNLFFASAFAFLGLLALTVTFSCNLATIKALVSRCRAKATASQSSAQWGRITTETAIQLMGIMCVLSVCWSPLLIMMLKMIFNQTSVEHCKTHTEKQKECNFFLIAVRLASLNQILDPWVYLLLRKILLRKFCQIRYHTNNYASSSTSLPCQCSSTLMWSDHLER

Cytochrome P450 2C9 = Cytochrome P450 2C9 (Homo sapiens, UniProt P11712); experiment: Inhibition of CYP2C9; type: ADME
Cytochrome P450 2D6 = Cytochrome P450 2D6 (Homo sapiens, UniProt P10635); experiment: Inhibition of CYP2D6; type: ADME
Cytochrome P450 3A4 = Cytochrome P450 3A4 (Homo sapiens, UniProt P08684); experiment: Inhibition of CYP3A4; type: ADME
[2] = Permeability across artificial membrane; type: ADME; conditions: PAMPA; read-out: permeability
Cytochrome P450 2C19 = Cytochrome P450 2C19 (Homo sapiens, UniProt P33261); experiment: Inhibition of CYP2C19; type: ADME
[3] = Clearance in rat blood at 1.2 mg/kg, iv and 2 mg/kg, po; type: ADME, organism-based
Procedure, shortened: (§1)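 Rats dosed at 1.2 mg/kg iv and 2.0 mg/kg po. Blood clearance, half-life, steady-state volume of distribution and oral bioavailability derived from the iv and po arms.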

[4] = Half life in rat blood at 1.2 mg/kg, iv and 2 mg/kg, po; type: ADME, organism-based; procedure, shortened: as §1
[5] = Volume of distribution at steady state in rat blood at 1.2 mg/kg, iv and 2 mg/kg, po; type: ADME, organism-based; conditions: read-out: Vdss; procedure, shortened: as §1
[6] = Oral bioavailability in rat blood at 1.2 mg/kg, iv and 2 mg/kg, po; type: ADME, organism-based; procedure, shortened: as §1

Sequence of Cytochrome P450 2C9 (P11712 whole entry): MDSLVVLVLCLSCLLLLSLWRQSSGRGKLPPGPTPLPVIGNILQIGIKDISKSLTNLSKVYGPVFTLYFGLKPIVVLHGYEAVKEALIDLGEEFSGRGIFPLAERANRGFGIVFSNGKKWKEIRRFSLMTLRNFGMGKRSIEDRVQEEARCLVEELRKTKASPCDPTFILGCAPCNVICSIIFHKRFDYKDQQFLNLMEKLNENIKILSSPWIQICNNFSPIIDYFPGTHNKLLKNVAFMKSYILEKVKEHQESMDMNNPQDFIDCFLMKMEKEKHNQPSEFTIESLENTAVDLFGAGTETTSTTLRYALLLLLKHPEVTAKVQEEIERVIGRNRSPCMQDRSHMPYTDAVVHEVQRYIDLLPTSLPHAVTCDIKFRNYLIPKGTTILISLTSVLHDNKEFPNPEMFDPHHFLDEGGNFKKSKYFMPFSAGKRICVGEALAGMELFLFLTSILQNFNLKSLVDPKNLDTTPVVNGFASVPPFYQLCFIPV
Sequence of Cytochrome P450 2C19 (P33261 whole entry): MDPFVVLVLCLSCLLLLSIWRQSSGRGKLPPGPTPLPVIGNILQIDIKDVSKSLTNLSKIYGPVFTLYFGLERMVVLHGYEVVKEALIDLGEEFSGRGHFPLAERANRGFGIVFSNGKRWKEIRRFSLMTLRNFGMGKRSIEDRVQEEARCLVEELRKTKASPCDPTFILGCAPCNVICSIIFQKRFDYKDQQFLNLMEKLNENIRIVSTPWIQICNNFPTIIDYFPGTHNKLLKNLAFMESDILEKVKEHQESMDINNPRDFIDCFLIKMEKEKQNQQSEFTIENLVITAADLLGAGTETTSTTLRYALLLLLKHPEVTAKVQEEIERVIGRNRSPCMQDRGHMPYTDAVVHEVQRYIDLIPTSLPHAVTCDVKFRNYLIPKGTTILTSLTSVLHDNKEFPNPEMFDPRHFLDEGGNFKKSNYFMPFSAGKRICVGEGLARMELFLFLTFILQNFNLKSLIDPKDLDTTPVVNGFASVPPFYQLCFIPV
Sequence of Cytochrome P450 2D6 (P10635 whole entry): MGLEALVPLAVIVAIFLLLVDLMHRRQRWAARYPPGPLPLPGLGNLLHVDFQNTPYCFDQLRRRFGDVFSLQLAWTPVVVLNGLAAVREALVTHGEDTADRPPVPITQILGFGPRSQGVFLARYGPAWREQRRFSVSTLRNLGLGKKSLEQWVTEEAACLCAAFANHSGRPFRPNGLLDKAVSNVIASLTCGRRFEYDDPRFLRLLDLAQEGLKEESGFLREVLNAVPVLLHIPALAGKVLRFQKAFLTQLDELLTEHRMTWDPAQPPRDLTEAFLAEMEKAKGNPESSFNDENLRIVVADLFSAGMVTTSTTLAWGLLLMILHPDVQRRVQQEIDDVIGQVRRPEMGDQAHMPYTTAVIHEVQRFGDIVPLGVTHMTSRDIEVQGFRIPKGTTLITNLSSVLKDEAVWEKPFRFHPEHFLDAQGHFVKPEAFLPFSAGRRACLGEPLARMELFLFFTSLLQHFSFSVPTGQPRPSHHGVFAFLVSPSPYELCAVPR
Sequence of Cytochrome P450 3A4 (P08684 whole entry): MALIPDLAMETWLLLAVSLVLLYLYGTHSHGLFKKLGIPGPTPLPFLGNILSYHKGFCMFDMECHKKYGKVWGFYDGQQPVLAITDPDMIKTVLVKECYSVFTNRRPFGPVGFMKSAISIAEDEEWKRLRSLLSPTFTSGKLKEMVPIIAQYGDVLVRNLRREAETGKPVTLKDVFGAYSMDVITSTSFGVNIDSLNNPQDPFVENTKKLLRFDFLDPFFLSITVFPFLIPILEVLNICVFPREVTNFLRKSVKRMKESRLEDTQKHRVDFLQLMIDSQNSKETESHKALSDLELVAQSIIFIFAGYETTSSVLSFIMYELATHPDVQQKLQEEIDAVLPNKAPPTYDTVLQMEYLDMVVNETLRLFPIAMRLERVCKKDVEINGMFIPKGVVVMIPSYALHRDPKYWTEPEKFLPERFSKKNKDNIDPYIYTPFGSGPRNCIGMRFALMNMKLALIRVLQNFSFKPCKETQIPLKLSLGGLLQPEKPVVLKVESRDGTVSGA

Row | Compound | Ki [1] [nM] | also measured
1 | O=C(Nc1ccccc1Cl)Nc1cccn(Cc2ccccc2Cl)c1=O | 126 | 
2 | CCc1cccc(NC(=O)Nc2cccn(Cc3cccc(C(F)(F)F)c3)c2=O)c1 | 200 | 
3 | COc1cccc(NC(=O)Nc2ccc(C)n(Cc3ccccc3Cl)c2=O)c1 | 1260 | 
4 | COc1cccc(NC(=O)Nc2cccn(Cc3ccc(C)cc3)c2=O)c1 | 3160 | 
5 | CCc1cccc(NC(=O)Nc2cccn(Cc3ccccc3F)c2=O)c1 | 100 | 
6 | COc1cccc(NC(=O)Nc2cccn(Cc3ccc(Cl)cc3)c2=O)c1 | 1000 | 
7 | COc1cccc(NC(=O)Nc2cccn(Cc3cccc(F)c3)c2=O)c1 | 1000 | 
8 | COc1cccc(NC(=O)Nc2cccn(Cc3ccc(F)cc3Cl)c2=O)c1 | 398 | 
9 | CCc1cccc(NC(=O)Nc2cc(C)cn(Cc3ccccc3Cl)c2=O)c1 | 200 | 
10 | N#Cc1cccc(NC(=O)Nc2cccn(Cc3ccccc3Cl)c2=O)c1 | > 25100 | 
11 | O=C(Nc1ccccc1F)Nc1cccn(Cc2ccccc2Cl)c1=O | 158 | 
12 | O=C(Nc1cccc(I)c1)Nc1cccn(Cc2ccccc2Cl)c1=O | 398 | 
13 | CC(C)c1cccc(NC(=O)Nc2cccn(Cc3ccccc3Cl)c2=O)c1 | 63.1 | 
14 | CCc1ccc(NC(=O)Nc2cccn(Cc3ccccc3Cl)c2=O)cc1 | > 25100 | 
15 | COc1cccc(NC(=O)Nc2cccn(Cc3ccccc3Br)c2=O)c1 | 316 | 
16 | COc1cccc(NC(=O)Nc2cc(C)cn(Cc3ccccc3Cl)c2=O)c1 | 1260 | 
17 | COc1cccc(NC(=O)Nc2cccn(Cc3ccccc3C)c2=O)c1 | 2510 | 
18 | COc1cccc(NC(=O)Nc2cccn(Cc3c(F)cccc3Cl)c2=O)c1 | 25.1 | IC50 (Cytochrome P450 2C9): 3700 nM; IC50 (Cytochrome P450 2D6): > 25000 nM; IC50 (Cytochrome P450 3A4): > 25000 nM; Papp [2]: 22 ×10⁻⁶ cm/s; IC50 (Cytochrome P450 2C19): 4500 nM
19 | COc1cccc(NC(=O)Nc2cccn(Cc3cccc(Cl)c3)c2=O)c1 | 398 | 
20 | O=C(Nc1cccc(Br)c1)Nc1cccn(Cc2ccccc2Cl)c1=O | 1000 | 
21 | CCc1cccc(NC(=O)Nc2cccn(Cc3c(F)cccc3Cl)c2=O)c1 | 6.31 | 
22 | CCc1ccccc1NC(=O)Nc1cccn(Cc2ccccc2Cl)c1=O | 3980 | 
23 | CC(=O)c1cccc(NC(=O)Nc2cccn(Cc3ccccc3Cl)c2=O)c1 | > 25100 | 
24 | O=C(Nc1ccc(Cl)cc1)Nc1cccn(Cc2ccccc2Cl)c1=O | > 25100 | 
25 | COc1cccc(NC(=O)Nc2cccn(Cc3ccccc3F)c2=O)c1 | 501 | 
26 | Cc1cccc(NC(=O)Nc2cccn(Cc3ccccc3Cl)c2=O)c1 | 251 | 

Row | Compound | Ki [1] [nM] | also measured
27 | COc1cccc(NC(=O)Nc2cccn(Cc3cccc(C)c3)c2=O)c1 | 1260 | 
28 | COc1ccc(Cn2cccc(NC(=O)Nc3cccc(OC)c3)c2=O)cc1 | 794 | 
29 | COc1ccc(NC(=O)Nc2cccn(Cc3ccccc3Cl)c2=O)cc1 | > 25100 | 
30 | COc1cccc(NC(=O)Nc2cccn(Cc3ccc(F)cc3)c2=O)c1 | 1260 | 
31 | O=C(Nc1cccc(Cc2ccccc2)c1)Nc1cccn(Cc2ccccc2Cl)c1=O | > 25100 | 
32 | O=C(O)Cc1cccc(NC(=O)Nc2cccn(Cc3ccccc3Cl)c2=O)c1 | > 25100 | 
33 | O=C(Nc1cccc(Cl)c1)Nc1cccn(Cc2ccccc2Cl)c1=O | 1000 | 
34 | CCc1cccc(NC(=O)Nc2c(C)ccn(Cc3ccccc3Cl)c2=O)c1 | > 25100 | 
35 | COc1cccc(CC(=O)Nc2cccn(Cc3ccccc3Cl)c2=O)c1 | > 25100 | 
36 | Cc1ccc(NC(=O)Nc2cccn(Cc3ccccc3Cl)c2=O)cc1 | 3160 | 
37 | CCc1cccc(NC(=O)Nc2ccc(C)n(Cc3ccccc3Cl)c2=O)c1 | 126 | 
38 | COc1cccc(NC(=O)Nc2cccn(Cc3ccccc3)c2=O)c1 | 1000 | 
39 | O=C(Nc1ccccc1I)Nc1cccn(Cc2ccccc2Cl)c1=O | 5010 | 
40 | COc1cccc(Cn2cccc(NC(=O)Nc3cccc(OC)c3)c2=O)c1 | 2000 | 
41 | COC(=O)Cc1cccc(NC(=O)Nc2cccn(Cc3ccccc3Cl)c2=O)c1 | > 25100 | 
42 | CCc1cccc(NC(=O)Nc2cccn(Cc3ccc(F)cc3Cl)c2=O)c1 | 126 | 
43 | COc1cccc(NC(=O)Nc2cccn(Cc3cc(F)ccc3Cl)c2=O)c1 | 794 | 
44 | Cc1ccccc1NC(=O)Nc1cccn(Cc2ccccc2Cl)c1=O | 794 | 
45 | CCc1cccc(NC(=O)Nc2cc(Cl)cn(Cc3ccccc3Cl)c2=O)c1 | 501 | 
46 | COc1ccccc1NC(=O)Nc1cccn(Cc2ccccc2Cl)c1=O | 631 | 
47 | COc1cccc(NC(=O)Nc2cccn(Cc3ccccc3Cl)c2=O)c1 | 158 | Papp [2]: 55 ×10⁻⁶ cm/s; clearance [3]: 24 mL/min/kg; half-life [4]: 1.3 h; Vd [5]: 3.4 L/kg; bioavailability [6]: 27%
48 | O=C(Nc1ccc(C(F)(F)F)cc1)Nc1cccn(Cc2ccccc2Cl)c1=O | > 25100 | 
49 | O=C(Nc1cccc(F)c1)Nc1cccn(Cc2ccccc2Cl)c1=O | 1580 | 
50 | COc1cccc(N(C)C(=O)Nc2cccn(Cc3ccccc3Cl)c2=O)c1 | > 25100 | 
51 | COc1cccc(C(=O)Nc2cccn(Cc3ccccc3Cl)c2=O)c1 | > 25100 | 

From ChEMBL document CHEMBL1268956, “3-Urea-1-(phenylmethyl)-pyridones as novel, potent, and selective EP3 receptor antagonists” (Bioorg Med Chem Lett, 2010)
